Data published in ChEMBL document CHEMBL1149171, “Development of orally bioavailable bicyclic pyrazolones as inhibitors of tumor necrosis factor-alpha production” (J Med Chem, 2004).
In brackets after ≈: the same amount, converted by molar mass.

Key:
[1] = target: Cyclin-dependent kinase 1/cyclin B (Homo sapiens) (UniProt P06493+P14635+Q8WWL7+O95067); assay: Inhibition of Cyclin-dependent kinase 1-cyclin B at 1 uM; assay type: protein-complex assay; design: scale not given: the % may be the effect or the level left
Summary of the method: (§1)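 Kinase selectivity panel. Each kinase tested with compound at 1 µM and ATP at its K_m, in triplicate. Activity is given as a percentage of control incubations; SD typically 10%.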

[2] = target: Mitogen-activated protein kinase 10 (Homo sapiens) (UniProt P53779); assay: Inhibition of c-Jun N-terminal kinase 3 at 1 uM; design: scale not given: the % may be the effect or the level left; summary of the method: as §1
Chain of Mitogen-activated protein kinase 10 (Homo sapiens) (P53779 whole entry): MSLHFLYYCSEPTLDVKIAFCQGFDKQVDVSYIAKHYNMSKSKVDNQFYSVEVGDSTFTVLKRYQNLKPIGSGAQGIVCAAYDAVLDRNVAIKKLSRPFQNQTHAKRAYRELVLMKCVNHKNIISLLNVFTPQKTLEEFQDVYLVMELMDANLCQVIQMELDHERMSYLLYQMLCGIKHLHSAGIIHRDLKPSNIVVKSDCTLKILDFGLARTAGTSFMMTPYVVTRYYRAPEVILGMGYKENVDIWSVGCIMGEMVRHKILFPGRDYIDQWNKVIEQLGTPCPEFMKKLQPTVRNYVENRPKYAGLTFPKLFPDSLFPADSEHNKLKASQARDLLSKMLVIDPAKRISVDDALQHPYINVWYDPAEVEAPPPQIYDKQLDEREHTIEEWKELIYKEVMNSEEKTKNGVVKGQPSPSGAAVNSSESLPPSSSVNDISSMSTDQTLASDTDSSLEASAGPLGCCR

[3] = target: Glycogen synthase kinase-3 beta (Homo sapiens) (UniProt P49841); assay: Inhibition of Glycogen synthase kinase-3 beta at 1 uM; design: scale not given: the % may be the effect or the level left; summary of the method: as §1
Chain of Glycogen synthase kinase-3 beta (Homo sapiens) (P49841 whole entry, looked up): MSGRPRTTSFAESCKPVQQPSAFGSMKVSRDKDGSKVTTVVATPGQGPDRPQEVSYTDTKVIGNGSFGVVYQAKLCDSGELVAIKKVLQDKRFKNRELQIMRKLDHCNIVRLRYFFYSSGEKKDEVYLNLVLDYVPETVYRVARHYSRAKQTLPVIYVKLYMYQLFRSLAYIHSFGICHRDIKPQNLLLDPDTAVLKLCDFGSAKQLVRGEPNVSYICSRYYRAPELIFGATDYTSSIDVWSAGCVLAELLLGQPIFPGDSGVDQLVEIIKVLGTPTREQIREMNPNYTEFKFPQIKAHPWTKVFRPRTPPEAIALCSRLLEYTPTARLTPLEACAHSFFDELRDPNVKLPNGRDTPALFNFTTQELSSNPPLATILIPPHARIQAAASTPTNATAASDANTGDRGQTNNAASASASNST

[4] = target: MAP kinase p38 (Homo sapiens, UniProt O15264+Q15759+Q16539+P53778); assay: Inhibition of human Mitogen-activated protein kinase p38; assay type: protein assay
[5] = target: RAC-alpha serine/threonine-protein kinase (Homo sapiens) (UniProt P31749); assay: Inhibition of Protein kinase B alpha (Akt) at 1 uM; design: scale not given: the % may be the effect or the level left; summary of the method: as §1
Chain of RAC-alpha serine/threonine-protein kinase (Homo sapiens) (P31749 whole entry): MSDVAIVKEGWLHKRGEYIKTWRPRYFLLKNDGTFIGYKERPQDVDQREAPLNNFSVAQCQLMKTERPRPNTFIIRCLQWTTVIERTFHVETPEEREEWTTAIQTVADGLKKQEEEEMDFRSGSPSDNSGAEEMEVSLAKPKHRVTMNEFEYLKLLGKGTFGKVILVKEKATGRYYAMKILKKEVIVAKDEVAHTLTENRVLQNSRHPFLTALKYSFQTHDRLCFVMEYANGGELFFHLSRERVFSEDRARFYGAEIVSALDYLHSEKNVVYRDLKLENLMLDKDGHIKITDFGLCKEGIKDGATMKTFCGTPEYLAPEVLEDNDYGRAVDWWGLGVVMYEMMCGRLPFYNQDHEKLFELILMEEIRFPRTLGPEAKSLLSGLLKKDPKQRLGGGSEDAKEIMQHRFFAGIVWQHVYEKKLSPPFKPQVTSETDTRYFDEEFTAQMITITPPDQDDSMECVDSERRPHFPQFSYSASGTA

[6] = target: T1, Dual specificity mitogen-activated protein kinase kinase 4 (Homo sapiens) (UniProt P45985); assay: Inhibition of MKK4/SKK1 kinase at 1 uM; design: scale not given: the % may be the effect or the level left; summary of the method: as §1
T1 sequence (whole entry): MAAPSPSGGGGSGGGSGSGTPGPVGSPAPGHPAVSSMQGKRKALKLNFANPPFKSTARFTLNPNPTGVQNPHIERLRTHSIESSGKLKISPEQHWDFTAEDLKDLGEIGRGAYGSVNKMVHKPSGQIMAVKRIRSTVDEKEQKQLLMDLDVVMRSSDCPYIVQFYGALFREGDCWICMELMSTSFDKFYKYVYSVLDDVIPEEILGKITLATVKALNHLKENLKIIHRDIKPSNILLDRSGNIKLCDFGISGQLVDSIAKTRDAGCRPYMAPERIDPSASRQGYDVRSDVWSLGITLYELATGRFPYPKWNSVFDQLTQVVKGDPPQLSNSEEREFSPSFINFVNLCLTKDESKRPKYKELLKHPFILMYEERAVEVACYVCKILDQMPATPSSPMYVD

[7] = target: Mitogen-activated protein kinase 9 (Homo sapiens) (UniProt P45984); assay: Inhibition of c-Jun N-terminal kinase 2-alpha 2 at 1 uM; design: scale not given: the % may be the effect or the level left; summary of the method: as §1
Chain of Mitogen-activated protein kinase 9 (Homo sapiens) (P45984 whole entry, looked up): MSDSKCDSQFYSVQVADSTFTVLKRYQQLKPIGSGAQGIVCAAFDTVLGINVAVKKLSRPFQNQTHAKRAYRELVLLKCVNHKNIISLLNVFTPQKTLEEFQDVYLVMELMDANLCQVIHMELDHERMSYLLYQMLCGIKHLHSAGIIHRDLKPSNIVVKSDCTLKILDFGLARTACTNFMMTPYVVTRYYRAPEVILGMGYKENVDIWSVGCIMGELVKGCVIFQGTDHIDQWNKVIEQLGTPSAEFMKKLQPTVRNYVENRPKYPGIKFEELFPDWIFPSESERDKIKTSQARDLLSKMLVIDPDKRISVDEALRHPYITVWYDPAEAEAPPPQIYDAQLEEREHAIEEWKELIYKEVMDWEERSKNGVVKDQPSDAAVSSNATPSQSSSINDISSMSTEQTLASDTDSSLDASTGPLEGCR

[8] = target: Dual specificity mitogen-activated protein kinase kinase 1 (MEK1, MAP2K1) (Homo sapiens) (UniProt Q02750); assay: Inhibition of Dual specificity mitogen activated protein kinase kinase 1 at 1 uM; design: scale not given: the % may be the effect or the level left
Chain of Dual specificity mitogen-activated protein kinase kinase 1 (MEK1, MAP2K1) (Homo sapiens) (Q02750 whole entry, looked up): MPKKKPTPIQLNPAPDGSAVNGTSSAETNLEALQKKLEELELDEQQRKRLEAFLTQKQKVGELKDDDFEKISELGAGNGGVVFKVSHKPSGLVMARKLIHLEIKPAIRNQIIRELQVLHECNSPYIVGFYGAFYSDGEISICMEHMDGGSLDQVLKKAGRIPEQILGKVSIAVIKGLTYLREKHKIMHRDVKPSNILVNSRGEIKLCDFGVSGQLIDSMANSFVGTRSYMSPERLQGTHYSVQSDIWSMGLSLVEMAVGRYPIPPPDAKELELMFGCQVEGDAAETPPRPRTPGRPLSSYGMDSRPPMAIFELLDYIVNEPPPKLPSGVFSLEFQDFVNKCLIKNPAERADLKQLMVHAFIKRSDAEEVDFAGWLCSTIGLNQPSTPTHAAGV

[9] = target: Cyclin-dependent kinase 2/cyclin A (Homo sapiens) (UniProt P24941+P20248+P78396); assay: Inhibition of Cyclin-dependent kinase 2-cyclin A at 1 uM; assay type: protein-complex assay; design: scale not given: the % may be the effect or the level left; summary of the method: as §1
[10] = target: MAP kinase-activated protein kinase 2 (Homo sapiens) (UniProt P49137); assay: Inhibition of MAPKAP-K2 kinase at 1 uM; design: scale not given: the % may be the effect or the level left; summary of the method: as §1
Chain of MAP kinase-activated protein kinase 2 (Homo sapiens) (P49137 whole entry, looked up): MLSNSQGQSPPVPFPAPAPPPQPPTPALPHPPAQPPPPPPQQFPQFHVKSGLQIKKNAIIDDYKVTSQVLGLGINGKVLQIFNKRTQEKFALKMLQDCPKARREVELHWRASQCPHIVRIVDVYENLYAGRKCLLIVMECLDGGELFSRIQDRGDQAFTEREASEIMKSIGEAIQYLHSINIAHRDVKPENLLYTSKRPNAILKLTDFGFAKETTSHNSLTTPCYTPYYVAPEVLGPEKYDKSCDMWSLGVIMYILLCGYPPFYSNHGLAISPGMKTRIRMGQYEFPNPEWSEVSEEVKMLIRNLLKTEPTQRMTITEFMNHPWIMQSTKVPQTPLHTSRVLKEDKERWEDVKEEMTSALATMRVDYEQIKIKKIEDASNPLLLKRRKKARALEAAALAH

[11] = target: Mitogen-activated protein kinase 3 (Homo sapiens) (UniProt P27361); assay: Inhibition of Mitogen-activated protein kinase 3 kinase at 1 uM; design: scale not given: the % may be the effect or the level left; summary of the method: as §1
Chain of Mitogen-activated protein kinase 3 (Homo sapiens) (P27361 whole entry): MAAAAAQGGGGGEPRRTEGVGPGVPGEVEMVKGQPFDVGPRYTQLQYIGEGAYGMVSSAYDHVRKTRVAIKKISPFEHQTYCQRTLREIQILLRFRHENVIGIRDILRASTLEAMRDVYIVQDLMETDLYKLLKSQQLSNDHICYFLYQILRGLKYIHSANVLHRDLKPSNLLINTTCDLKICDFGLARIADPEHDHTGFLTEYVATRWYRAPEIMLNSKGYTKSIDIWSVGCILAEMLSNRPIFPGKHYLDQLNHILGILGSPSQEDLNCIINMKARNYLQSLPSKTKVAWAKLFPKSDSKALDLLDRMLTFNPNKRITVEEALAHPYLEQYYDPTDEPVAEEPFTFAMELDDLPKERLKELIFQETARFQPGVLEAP

[12] = target: Mitogen-activated protein kinase 8 (Homo sapiens) (UniProt P45983); assay: Inhibition of c-Jun N-terminal kinase 1-alpha 1 at 1 uM; design: scale not given: the % may be the effect or the level left; summary of the method: as §1
Chain of Mitogen-activated protein kinase 8 (Homo sapiens) (P45983 whole entry): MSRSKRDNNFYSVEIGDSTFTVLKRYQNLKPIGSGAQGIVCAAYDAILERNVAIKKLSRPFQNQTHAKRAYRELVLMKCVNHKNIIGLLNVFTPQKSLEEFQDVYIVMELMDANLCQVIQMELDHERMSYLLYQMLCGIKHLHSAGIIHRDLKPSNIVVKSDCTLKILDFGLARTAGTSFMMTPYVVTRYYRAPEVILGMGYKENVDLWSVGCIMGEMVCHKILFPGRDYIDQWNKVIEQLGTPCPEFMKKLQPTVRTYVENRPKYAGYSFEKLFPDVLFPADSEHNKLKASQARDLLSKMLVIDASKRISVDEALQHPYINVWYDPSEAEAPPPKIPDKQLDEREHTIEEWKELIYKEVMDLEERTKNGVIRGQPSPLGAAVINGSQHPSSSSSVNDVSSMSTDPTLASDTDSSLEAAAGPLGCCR

[13] = target: RAF proto-oncogene serine/threonine-protein kinase (Homo sapiens) (UniProt P04049); assay: Inhibition of RAF proto-oncogene serine/threonine-protein kinase at 1 uM; design: scale not given: the % may be the effect or the level left; summary of the method: as §1
Chain of RAF proto-oncogene serine/threonine-protein kinase (Homo sapiens) (P04049 whole entry): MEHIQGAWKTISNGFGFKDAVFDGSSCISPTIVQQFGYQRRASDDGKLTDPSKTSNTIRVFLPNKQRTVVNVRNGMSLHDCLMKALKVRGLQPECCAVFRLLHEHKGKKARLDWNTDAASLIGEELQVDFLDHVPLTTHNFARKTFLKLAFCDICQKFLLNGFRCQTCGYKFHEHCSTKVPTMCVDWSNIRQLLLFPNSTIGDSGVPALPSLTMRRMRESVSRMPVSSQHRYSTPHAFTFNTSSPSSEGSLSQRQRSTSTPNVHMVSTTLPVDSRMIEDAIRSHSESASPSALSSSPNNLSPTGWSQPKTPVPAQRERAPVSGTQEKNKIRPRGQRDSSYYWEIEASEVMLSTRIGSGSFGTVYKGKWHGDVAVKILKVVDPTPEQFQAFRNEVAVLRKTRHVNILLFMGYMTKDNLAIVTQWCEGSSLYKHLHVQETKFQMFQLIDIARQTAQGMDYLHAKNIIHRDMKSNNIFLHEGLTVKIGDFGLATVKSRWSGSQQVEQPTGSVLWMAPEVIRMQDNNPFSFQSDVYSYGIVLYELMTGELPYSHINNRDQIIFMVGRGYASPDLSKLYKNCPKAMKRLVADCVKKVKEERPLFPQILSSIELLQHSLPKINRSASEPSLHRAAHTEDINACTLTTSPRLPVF

[14] = Solubility was determined; assay type: ADME, Rattus norvegicus
Summary of the method: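 Shake-flask method in 50 mM phosphate buffer, pH 7.4, ionic strength 0.15 M, with 24 h equilibration. Supernatant was centrifuged and filtered, diluted with acetonitrile, and quantified by UV-vis against calibration standards in 1:1 acetonitrile/buffer.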

[15] = Oral bioavailability in rat; assay type: ADME, organism-based; details: in vivo
[16] = Metabolism was measured as percent loss at 4 hr in rat hepatocytes; assay type: ADME, Hepatocyte; details: read-out: Metabolism
Summary of the method: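 Plated Sprague-Dawley rat hepatocytes on matrigel at 37 °C, 0.25 µM compound, in triplicate. Samples taken at 0, 2 and 4 h and pooled across compounds after incubation, with internal standard added. Analysis by reverse-phase HPLC/MS/MS. Analyte/internal-standard area ratio at 4 h divided by the 0 h ratio gives percent loss.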

[17] = target: Mitogen-activated protein kinase 1 (Homo sapiens) (UniProt P28482); assay: Inhibition of ERK2/MAPK2 kinase at 1 uM; design: scale not given: the % may be the effect or the level left; summary of the method: as §1
Chain of Mitogen-activated protein kinase 1 (Homo sapiens) (P28482 whole entry): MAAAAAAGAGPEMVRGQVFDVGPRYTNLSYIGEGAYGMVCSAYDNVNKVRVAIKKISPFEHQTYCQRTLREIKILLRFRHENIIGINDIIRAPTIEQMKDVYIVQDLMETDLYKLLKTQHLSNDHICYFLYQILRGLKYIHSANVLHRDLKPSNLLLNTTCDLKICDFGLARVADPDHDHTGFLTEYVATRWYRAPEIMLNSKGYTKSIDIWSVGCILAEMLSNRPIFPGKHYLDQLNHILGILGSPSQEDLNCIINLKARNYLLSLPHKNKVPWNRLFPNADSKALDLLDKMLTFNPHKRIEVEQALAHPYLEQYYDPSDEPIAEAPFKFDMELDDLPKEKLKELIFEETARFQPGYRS

[18] = target: Tyrosine-protein kinase Lck (Homo sapiens) (UniProt P06239); assay: Inhibition of p56 Lck tyrosine kinase at 1 uM; design: scale not given: the % may be the effect or the level left; summary of the method: as §1
Chain of Tyrosine-protein kinase Lck (Homo sapiens) (P06239 2-509 limits assumed): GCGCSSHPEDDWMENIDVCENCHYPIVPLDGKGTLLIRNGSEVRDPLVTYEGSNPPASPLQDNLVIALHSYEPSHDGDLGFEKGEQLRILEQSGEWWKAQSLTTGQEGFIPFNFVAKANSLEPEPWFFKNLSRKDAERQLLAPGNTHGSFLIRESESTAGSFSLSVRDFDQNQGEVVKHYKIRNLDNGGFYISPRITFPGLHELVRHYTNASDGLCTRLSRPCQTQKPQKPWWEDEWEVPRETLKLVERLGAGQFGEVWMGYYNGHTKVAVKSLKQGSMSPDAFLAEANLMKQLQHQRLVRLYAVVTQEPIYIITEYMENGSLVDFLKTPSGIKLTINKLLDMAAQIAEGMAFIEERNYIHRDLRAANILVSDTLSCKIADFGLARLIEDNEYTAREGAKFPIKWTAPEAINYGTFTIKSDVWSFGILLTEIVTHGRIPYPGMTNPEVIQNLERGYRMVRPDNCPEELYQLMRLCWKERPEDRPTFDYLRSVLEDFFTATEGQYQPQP

[19] = Inhibition of MAPK1/IKKB kinase at 1 uM; design: scale not given: the % may be the effect or the level left
Summary of the method: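 Kinase panel, tested at 1 µM compound with ATP at its K_m, in triplicate. Activity is expressed as a percentage of that in control incubations.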

[20] = target: Mitogen-activated protein kinase 3 (Homo sapiens) (UniProt P27361); assay: Inhibition of Mitogen-activated protein kinase 3 at 1 uM; design: scale not given: the % may be the effect or the level left; summary of the method: as §1

Row | Activity [1] | Activity [2] | Activity [3] | IC50 [4] | Activity [5] | Activity [6] | Activity [7] | Activity [8] | Activity [9] | Activity [10] | Activity [11] | Activity [12] | Activity [13] | solubility [14] | bioavailability [15] | metabolised at 4 h [16] | Activity [17] | Activity [18] | Activity [19] | Activity [20] | Structure (SMILES)
1 | – | – | – | – | – | – | – | – | – | – | – | – | – | 460 µg/mL (≈ 1250 µM) | 10% | 60% | – | – | – | – | CC[C@H](C)Nc1nccc(-c2c(-c3ccc(F)cc3)c(=O)n3n2CCC3)n1
2 | 99% | 36% | 99% | 54 nM | 119% | 117% | 73% | 95% | 101% | 112% | 9% | 105% | 91% | 1850 µg/mL (≈ 4650 µM) | 25% | 29% | 108% | 141% | 111% | – | C[C@H](Nc1nccc(-c2c(-c3ccc(F)cc3)c(=O)n3n2CCC3)n1)C(C)(C)O

The remaining lines, values behind:

Row | Structure (SMILES) | Activity [1] | Activity [2] | Activity [3] | IC50 [4] | Activity [5] | Activity [6] | Activity [7] | Activity [8] | Activity [9] | Activity [10] | Activity [11] | Activity [12] | Activity [13] | solubility [14] | bioavailability [15] | metabolised at 4 h [16] | Activity [17] | Activity [18] | Activity [19] | Activity [20]
3 | COC[C@H](C)Nc1nccc(-c2c(-c3ccc(F)cc3)c(=O)n3n2CCC3)n1 | 96% | 5% | 72% | 27 nM | 89% | 90% | 8% | 102% | 108% | 113% | 96% | 65% | 55% | 840 µg/mL (≈ 2190 µM) | 63% | < 5% | 98% | – | – | –
4 | O=c1c(-c2ccc(F)cc2)c(-c2ccnc(NCc3ccccc3)n2)n2n1CCC2 | – | – | – | – | – | – | – | – | – | – | – | – | – | 100 µg/mL (≈ 249 µM) | 18% | 46% | – | – | – | –
5 | C[C@H](Nc1nccc(-c2c(-c3ccc(F)cc3)c(=O)n3n2CCC3)n1)c1ccccc1 | 95% | 4% | 101% | 8 nM | 98% | 166% | 8% | 99% | 117% | 91% | – | 52% | 61% | 200 µg/mL (≈ 481 µM) | 29% | 50% | 80% | 161% | – | 82%
